According to ChEMBL document CHEMBL4024783, “Alkylated Piperazines and Piperazine-Azole Hybrids as Antifungal Agents” (J Med Chem, 2018):
Converted amounts (≈) assume the structure as drawn.

Key:
Candida albicans [1] = assay: Antifungal activity against itraconazole and fluconazole resistant Candida albicans ATCC MYA-1237 after 48 hrs by broth dilution method; type: functional; conditions: Candida albicans, ATCC MYA-1237, 48 h
How it was run: (§1)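 CLSI M27-A3 broth microdilution with minor modifications. Overnight YPD culture grown at 35 °C, 200 rpm, adjusted to OD600 0.12, diluted in RPMI 1640 buffered to pH 7.0 with 0.165 M MOPS to a final 1–2 × 10^3 CFU/mL. Test compounds at 0.015–31.3 µg/mL, 48 h at 35 °C, DMSO <1.25%. […] Triplicate.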

Pichia kudriavzevii = assay: Antifungal activity against Candida krusei ATCC 6258 after 48 hrs by broth dilution method; type: functional; conditions: Pichia kudriavzevii, ATCC 6258, 48 h
How it was run: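 Yeasts tested per CLSI M27-A3 with minor changes. An overnight YPD culture (35 °C, 200 rpm) was adjusted to OD600 0.12 and diluted in MOPS-buffered RPMI 1640 (pH 7.0) to a final 1–2 × 10^3 CFU/mL. Compounds 0.015–31.3 µg/mL, DMSO <1.25%.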

Candida parapsilosis = assay: Antifungal activity against Candida parapsilosis ATCC 22019 after 48 hrs by broth dilution method; type: functional; conditions: Lodderomyces parapsilosis, ATCC 22019, 48 h
Candida albicans [2] = assay: Antifungal activity against itraconazole and fluconazole susceptible Candida albicans ATCC MYA-2876 after 48 hrs by broth dilution method; type: functional; conditions: Candida albicans, ATCC MYA-2876, 48 h
Nakaseomyces glabratus = assay: Antifungal activity against Candida glabrata ATCC 2001 after 48 hrs by broth dilution method; type: functional, CBS 138; conditions: Nakaseomyces glabratus, CBS 138, 48 h
Candida albicans [3] = assay: Antifungal activity against Candida albicans ATCC 10231 after 48 hrs by broth dilution method; type: functional; conditions: ATCC 10231, 48 h
Aspergillus terreus = assay: Antifungal activity against Aspergillus terreus ATCC MYA-3633 after 48 hrs by broth dilution method; type: functional; conditions: Aspergillus terreus, ATCC MYA-3633, 48 h
How it was run: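 Molds tested per CLSI M38-A2. Spores were harvested from sporulating PDA cultures by filtering through glass wool and counted on a hemocytometer. Serial dilutions (0.03–31.3 µg/mL) were made in RPMI 1640 buffered to pH 7.0 with 0.165 M MOPS, final inoculum 5 × 10^5 CFU/mL.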

Candida albicans [4] = assay: Antifungal activity against itraconazole and fluconazole resistant Candida albicans ATCC MYA-1003 after 48 hrs by broth dilution method; type: functional; conditions: Candida albicans, ATCC MYA-1003, 48 h; how it was run: as §1
Aspergillus nidulans = assay: Antifungal activity against Aspergillus nidulans ATCC 38163 after 48 hrs by broth dilution method; type: functional; conditions: Aspergillus nidulans, ATCC 38163, 48 h
How it was run: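 A. nidulans run per CLSI M38-A2. PDA spores were filtered through glass wool and counted by hemocytometer. Test range 0.03–31.3 µg/mL in MOPS-buffered RPMI 1640 (pH 7.0), final 5 × 10^5 CFU/mL.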

Aspergillus flavus = assay: Antifungal activity against Aspergillus flavus ATCC MYA-3631 after 48 hrs by broth dilution method; type: functional; conditions: ATCC MYA-3631, 48 h
Candida albicans [5] = assay: Antifungal activity against Candida albicans ATCC 64124 after 48 hrs by broth dilution method; type: functional; conditions: Candida albicans, ATCC 64124, 48 h; how it was run: as §1
Candida albicans [6] = assay: Antifungal activity against itraconazole and fluconazole susceptible Candida albicans ATCC MYA-2310 after 48 hrs by broth dilution method; type: functional; conditions: Candida albicans, ATCC MYA-2310, 48 h
Candida albicans [7] = assay: Antifungal activity against itraconazole and fluconazole resistant Candida albicans ATCC 90819 after 48 hrs by broth dilution method; type: functional; conditions: Candida albicans, ATCC 90819, 48 h; how it was run: as §1

Row | Structure (SMILES) | MIC (Candida albicans [1]) [µM] | MIC (Pichia kudriavzevii) [µM] | MIC (Candida parapsilosis) [µM] | MIC (Candida albicans [2]) [µM] | MIC (Nakaseomyces glabratus) [µM] | MIC (Candida albicans [3]) [µM] | MIC (Aspergillus terreus) [µM] | MIC (Candida albicans [4]) [µM] | MIC (Aspergillus nidulans) [µM] | MIC (Aspergillus flavus) [µM] | MIC (Candida albicans [5]) [µM] | MIC (Candida albicans [6]) [µM] | MIC (Candida albicans [7]) [µM]
1 | CCCCCCCCCN1CCN(CC(O)(Cn2cncn2)c2ccc(F)cc2F)CC1 (centres undefined) | 35.2 (≈ 15.8 µg/mL) | 2.2 (≈ 0.989 µg/mL) | 0.55 (≈ 0.247 µg/mL) | 8.8 (≈ 3.96 µg/mL) | 8.8 (≈ 3.96 µg/mL) | 2.2 (≈ 0.989 µg/mL) | 4.4 (≈ 1.98 µg/mL) | 35.2 (≈ 15.8 µg/mL) | 2.2 (≈ 0.989 µg/mL) | 1.1 (≈ 0.495 µg/mL) | 17.6 (≈ 7.91 µg/mL) | 35.2 (≈ 15.8 µg/mL) | 17.6 (≈ 7.91 µg/mL)
2 | CCCCCCCCCCN1CCNCC1 | 68.9 (≈ 15.6 µg/mL) | 34.5 (≈ 7.81 µg/mL) | 68.9 (≈ 15.6 µg/mL) | 68.9 (≈ 15.6 µg/mL) | 34.5 (≈ 7.81 µg/mL) | 68.9 (≈ 15.6 µg/mL) | 68.9 (≈ 15.6 µg/mL) | 68.9 (≈ 15.6 µg/mL) | 68.9 (≈ 15.6 µg/mL) | 138 (≈ 31.3 µg/mL) | 68.9 (≈ 15.6 µg/mL) | 68.9 (≈ 15.6 µg/mL) | 68.9 (≈ 15.6 µg/mL)
3 | CC[C@H](C)C[C@H](C)CCCCCCCCC(=O)N[C@H]1C[C@@H](O)[C@@H](NCCN)NC(=O)[C@@H]2[C@@H](O)CCN2C(=O)[C@H]([C@H](O)CCN)NC(=O)[C@H]([C@H](O)[C@@H](O)c2ccc(O)cc2)NC(=O)[C@@H]2C[C@@H](O)CN2C(=O)[C@H]([C@@H](C)O)NC1=O [CASPOFUNGIN] | 0.2 (≈ 0.219 µg/mL) | 0.4 (≈ 0.437 µg/mL) | 1.6 (≈ 1.75 µg/mL) | 0.05 (≈ 0.0547 µg/mL) | 0.05 (≈ 0.0547 µg/mL) | 0.8 (≈ 0.875 µg/mL) | > 25.8 | 0.4 (≈ 0.437 µg/mL) | > 25.8 | > 25.8 | 0.2 (≈ 0.219 µg/mL) | 0.1 (≈ 0.109 µg/mL) | 0.1 (≈ 0.109 µg/mL)
4 | CCCCCN1CCNCC1 | > 200 | > 200 | > 200 | > 200 | > 200 | > 200 | > 200 | > 200 | > 200 | > 200 | > 200 | > 200 | > 200
5 | CCCCCCCCCCCCCCN1CCOCC1 | > 110 | > 110 | > 110 | > 110 | > 110 | > 110 | > 110 | > 110 | > 110 | > 110 | > 110 | > 110 | > 110
6 | CN1CCNCC1 [METHYLPIPERAZINE] | > 312 | > 312 | > 312 | > 312 | > 312 | > 312 | > 312 | > 312 | > 312 | > 312 | > 312 | > 312 | > 312
7 | CCCCCCCCCCCN1CCNCC1 | 32.4 (≈ 7.79 µg/mL) | 32.4 (≈ 7.79 µg/mL) | 32.4 (≈ 7.79 µg/mL) | 64.8 (≈ 15.6 µg/mL) | 32.4 (≈ 7.79 µg/mL) | 32.4 (≈ 7.79 µg/mL) | 64.8 (≈ 15.6 µg/mL) | 64.8 (≈ 15.6 µg/mL) | 64.8 (≈ 15.6 µg/mL) | 130 (≈ 31.2 µg/mL) | 32.4 (≈ 7.79 µg/mL) | 32.4 (≈ 7.79 µg/mL) | 32.4 (≈ 7.79 µg/mL)
8 | OC(CN1CCOCC1)(Cn1cncn1)c1ccc(F)cc1F (centres undefined) | > 96.5 | > 96.5 | > 96.5 | > 96.5 | 96.5 (≈ 31.3 µg/mL) | > 96.5 | 48.1 (≈ 15.6 µg/mL) | 96.5 (≈ 31.3 µg/mL) | 6 (≈ 1.95 µg/mL) | 24 (≈ 7.78 µg/mL) | > 96.5 | 24 to 96.5 (≈ 7.78 to 31.3 µg/mL) | 12 to 96.5 (≈ 3.89 to 31.3 µg/mL)
9 | CCCCCN1CCN(CC(O)(Cn2cncn2)c2ccc(F)cc2F)CC1 (centres undefined) | > 79.5 | > 79.5 | 39.6 (≈ 15.6 µg/mL) | > 79.5 | > 79.5 | > 79.5 | > 79.5 | > 79.5 | > 79.5 | > 79.5 | > 79.5 | > 79.5 | 79.5 (≈ 31.3 µg/mL)
10 | CCCCCCCCCCCCCCN1CCN(CC(O)(Cn2cncn2)c2ccc(F)cc2F)CC1 (centres undefined) | 7.5 (≈ 3.9 µg/mL) | 1.9 (≈ 0.987 µg/mL) | > 60.2 | 15 (≈ 7.8 µg/mL) | > 60.2 | 3.8 (≈ 1.97 µg/mL) | 1.9 (≈ 0.987 µg/mL) | 3.8 (≈ 1.97 µg/mL) | 3.8 (≈ 1.97 µg/mL) | 0.9 (≈ 0.468 µg/mL) | 60.2 (≈ 31.3 µg/mL) | 7.5 (≈ 3.9 µg/mL) | 3.8 (≈ 1.97 µg/mL)
11 | CCCCCCCCCCCN1CCN(CC(O)(Cn2cncn2)c2ccc(F)cc2F)CC1 (centres undefined) | 32.8 (≈ 15.7 µg/mL) | 4.1 (≈ 1.96 µg/mL) | 0.5 (≈ 0.239 µg/mL) | 16.4 (≈ 7.83 µg/mL) | 8.2 (≈ 3.92 µg/mL) | 4.1 (≈ 1.96 µg/mL) | 4.1 (≈ 1.96 µg/mL) | 32.8 (≈ 15.7 µg/mL) | 4.1 (≈ 1.96 µg/mL) | 4.1 (≈ 1.96 µg/mL) | 32.8 (≈ 15.7 µg/mL) | 32.8 (≈ 15.7 µg/mL) | 32.8 (≈ 15.7 µg/mL)
12 | OC(CNCCN1CCOCC1)(Cn1cncn1)c1ccc(F)cc1F (centres undefined) | 85.2 (≈ 31.3 µg/mL) | > 85.2 | 85.2 (≈ 31.3 µg/mL) | 85.2 (≈ 31.3 µg/mL) | 85.2 (≈ 31.3 µg/mL) | 85.2 (≈ 31.3 µg/mL) | > 85.2 | > 85.2 | > 85.2 | > 85.2 | 85.2 (≈ 31.3 µg/mL) | > 85.2 | > 85.2
13 | CN1CCN(CC(O)(Cn2cncn2)c2ccc(F)cc2F)CC1 (centres undefined) | 92.8 (≈ 31.3 µg/mL) | 46.2 (≈ 15.6 µg/mL) | 2.9 (≈ 0.978 µg/mL) | 23.1 (≈ 7.79 µg/mL) | 92.8 (≈ 31.3 µg/mL) | 23.1 (≈ 7.79 µg/mL) | 92.8 (≈ 31.3 µg/mL) | 92.8 (≈ 31.3 µg/mL) | 2.9 (≈ 0.978 µg/mL) | 92.8 (≈ 31.3 µg/mL) | 92.8 (≈ 31.3 µg/mL) | 23.1 (≈ 7.79 µg/mL) | 92.8 (≈ 31.3 µg/mL)
